Measured values as given in ChEMBL document CHEMBL1146622, “Synthesis and biological evaluation of a novel phenyl substituted sydnone series as potential antitumor agents” (2003).

Columns and labels:
Assay type in all cases: functional, Homo sapiens
NCI-H460 = experiment: In vitro antitumor activity determined against NCI-H460 cells expressed as percent of growth of the treated cells compared to untreated cells; design: concentration or dose not given beside the values
Outline: (§1)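 NCI 3-cell-line prescreen (MCF7 breast, NCI-H460 lung, SF-268 CNS). Cells inoculated and incubated in microtiter plates, then exposed to test agent at a single concentration for 48 h. Alamar blue end-point read-out. Value is percent growth of treated cells relative to untreated cells.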

MCF7S [1] = experiment: In vitro antitumor activity determined against MCF-7 cells (breast) expressed as percent of growth of the treated cells compared to untreated cells; outline: as §1
SF-268 = experiment: In vitro antitumor activity determined against SF-268 cells expressed as percent of growth of the treated cells compared to untreated cells; design: concentration or dose not given beside the values; outline: as §1
MCF7S [2] = experiment: In vitro antitumor activity determined against MCF-7 cells expressed as percent of growth of the treated cells compared to untreated cells; design: concentration or dose not given beside the values; outline: as §1

O=[N+]([O-])c1cc(-[n+]2cc([O-])on2)ccc1Cl
Cell growth (NCI-H460): 91%
Cell growth (MCF7S [1]): 44%
Cell growth (SF-268): 9%

O=[N+]([O-])c1cc(-[n+]2cc([O-])on2)ccc1N1CCC1
Cell growth (NCI-H460): 95%
Cell growth (MCF7S [2]): 75%
Cell growth (SF-268): 95%

O=[N+]([O-])c1cc(-[n+]2cc([O-])on2)ccc1N1Cc2ccccc2C1
Cell growth (NCI-H460): 76%
Cell growth (MCF7S [2]): 75%
Cell growth (SF-268): 95%

CCN(CC)c1ccc(-[n+]2cc([O-])on2)cc1[N+](=O)[O-]
Cell growth (NCI-H460): 92%
Cell growth (MCF7S [2]): 85%
Cell growth (SF-268): 95%

O=[N+]([O-])c1cc(-[n+]2cc([O-])on2)ccc1F
Cell growth (NCI-H460): 0%
Cell growth (MCF7S [2]): 0%
Cell growth (SF-268): 0%

O=[N+]([O-])c1cc(-[n+]2cc([O-])on2)ccc1N1CCc2ccccc21
Cell growth (NCI-H460): 87%
Cell growth (MCF7S [2]): 82%
Cell growth (SF-268): 96%
